These results are taken from ChEMBL document CHEMBL4007452, “Discovery of an Orally Selective Inhibitor of Signal Transducer and Activator of Transcription 3 Using Advanced Multiple Ligand Simultaneous Docking” (J Med Chem, 2017).

Calls of active or inactive are those of the source. The rule behind the calls is not given here.

A short description of data set [1]: MRT (0 to infinity) in Sprague-Dawley rat plasma at 10 mg/kg, po measured after 24 hrs by UPLC analysis. The data set is classed as ADME, organism-based. The procedure, abridged:
(§1)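 Rat plasma sampled from 2 min to 24 h after a single i.v. (1 mg/kg) or p.o. (10 mg/kg) dose. Parameters were derived from the concentration-time profiles. The bioanalytical method was validated to FDA guidelines for selectivity, linearity, LLOQ, accuracy, precision, recovery, matrix effect and stability.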

For data set [2], the target named is T1, Signal transducer and activator of transcription 5B (Homo sapiens) (UniProt P51692).
T1 sequence (whole entry): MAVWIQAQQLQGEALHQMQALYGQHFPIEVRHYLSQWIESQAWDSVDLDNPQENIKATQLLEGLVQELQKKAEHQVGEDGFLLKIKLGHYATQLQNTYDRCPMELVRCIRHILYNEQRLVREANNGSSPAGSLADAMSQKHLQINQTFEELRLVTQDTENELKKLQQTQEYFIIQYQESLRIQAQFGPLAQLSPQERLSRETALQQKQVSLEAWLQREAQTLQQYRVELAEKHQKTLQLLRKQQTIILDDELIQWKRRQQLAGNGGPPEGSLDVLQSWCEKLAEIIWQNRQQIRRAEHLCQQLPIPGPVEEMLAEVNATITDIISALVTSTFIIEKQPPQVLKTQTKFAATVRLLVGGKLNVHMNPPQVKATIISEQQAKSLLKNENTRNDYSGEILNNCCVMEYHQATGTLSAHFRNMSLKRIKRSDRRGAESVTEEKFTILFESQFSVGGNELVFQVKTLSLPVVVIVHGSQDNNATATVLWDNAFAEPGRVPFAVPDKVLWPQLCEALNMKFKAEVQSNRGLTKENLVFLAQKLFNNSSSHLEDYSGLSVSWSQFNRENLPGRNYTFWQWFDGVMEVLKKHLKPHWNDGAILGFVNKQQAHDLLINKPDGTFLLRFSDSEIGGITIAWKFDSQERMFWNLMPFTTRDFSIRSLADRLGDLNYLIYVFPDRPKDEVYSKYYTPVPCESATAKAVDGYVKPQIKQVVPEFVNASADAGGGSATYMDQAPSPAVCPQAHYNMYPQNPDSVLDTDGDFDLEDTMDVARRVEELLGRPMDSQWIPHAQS
As to the kind of experiment: Binding affinity to STAT5B (unknown origin) after 30 mins by fluorescence polarization assay. The method, boiled down: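 A competitive fluorescence polarization assay measured displacement of fluorescent phosphopeptide from the SH2 domain of purchased STAT1 or STAT5 protein, using the corresponding peptides.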
A general note: In fluorescence polarisation assays a small probe gives low polarisation when free and higher when bound to something large.

For data set [3], the system named is CCRF S-180. Description: Anticancer activity against […] cells xenografted in BALB/c nude mouse assessed as reduction in tumor weight at 5 mg/kg, po measured after 21 days relative to vehicle control. In kind it is functional. The arrangement: scale not given: the % may be the effect or the level left. The method, boiled down:
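Male mice, 4 weeks old, given s.c. flank S180 mouse sarcoma cells (3 x 10^6). From day 2, 10 mice per group received saline vehicle, oral drug at 5 mg/kg, or i.p. drug at 1 mg/kg, each dissolved in saline. Therapy ran 21 days; tumor weight and body weight were recorded.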

Data set [4] can be described thus: MRT (0 to infinity) in Sprague-Dawley rat plasma at 1 mg/kg, iv measured after 24 hrs by UPLC analysis. The data set is classed as ADME, organism-based. The procedure, abridged: as §1
Data set [5] has as its system Mus musculus. As to the kind of experiment: Toxicity in BALB/c nude mouse xenografted with human MDA-MB-231 cells assessed as heart damage at 2.5 to 10 mg/kg, po qd administered for 32 days by H&E staining based light microscopy. The data set is classed as organism-based. Conditions: in vivo, 768 h. The procedure, abridged: (§2)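 6-week-old female athymic SPF BALB/c nude mice received 5 x 10^6 MDA-MB-231 cells s.c. in the flank. Oral treatment began once tumors reached about 100 mm3, with 8 mice per group and a saline vehicle control. […] Treatment lasted 32 days. Heart, liver, spleen, lung and kidney were fixed 48 h in 10% neutral-buffered formaldehyde, paraffin-embedded, cut at 5 µm, H&E-stained and examined by light microscopy.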
For orientation: In xenograft studies the graft and the host belong to different species.

The subject of data set [6] is Mus musculus. As to the kind of experiment: Acute toxicity in ICR mouse assessed as mortality at 200 to 1000 mg/kg, ip measured up to 2 weeks post-treatment. Conditions: in vivo, 336 h. The data set is classed as organism-based. The method, boiled down: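 ICR mice of both sexes, 7 weeks old, randomized into groups of 10. Each received a single intraperitoneal dose at 200, 400, 600, 800 or 1000 mg/kg.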

In data set [7] the test system is MDA-MB-231. As to the kind of experiment: Induction of SHP-1 expression in human MDA-MB-231 cells at 2.5 to 10 uM after 12 hrs by immunoblot analysis. In kind it is functional, cell-based. The method, boiled down: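 MDA-MB-231 cells at 60–80% confluence were treated 12 h with 10% FBS at 2.5-10 µM or 2.5-5 µM, against a DMSO control. Whole-cell lysates were immunoblotted, with bands quantified as percent of control.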
In general terms: In western blotting, separated proteins are transferred to a membrane and probed.

In data set [8] the test system is Mus musculus. Description: Effect on total STAT3 level in BALB/c nude mouse xenografted with human MDA-MB-231 at 2.5 to 10 mg/kg, po qd administered for 32 days by Western blot analysis. The data set is classed as ADME, organism-based. The settings on record: in vivo, 768 h. The method, boiled down:
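Whole-cell lysates from MDA-MB-231 xenograft tumors of mice dosed orally at 2.5, 5 or 10 mg/kg were immunoblotted for P-STAT3(Y705), T-STAT3 and GAPDH.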

Data set [9] can be described thus: Cmax in Sprague-Dawley rat plasma at 1 mg/kg, iv measured after 24 hrs by UPLC analysis. The arrangement: dose 1 mg/kg, route intravenous. In kind it is ADME, organism-based. The method, boiled down:
as §1

Data set [10] has as its system Mus musculus. As to the kind of experiment: Toxicity in BALB/c nude mouse xenografted with human MDA-MB-231 cells assessed as spleen damage at 2.5 to 10 mg/kg, po qd administered for 32 days by H&E staining based light microscopy. In kind it is organism-based. The settings on record: in vivo, 768 h. The method, boiled down:
as §2

Data set [11] is described as follows: Clearance in Sprague-Dawley rat plasma at 1 mg/kg, iv measured after 24 hrs by UPLC analysis. In kind it is ADME, organism-based. The method, boiled down:
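Parameters were derived from the concentration-time profiles. The bioanalytical method was validated to FDA guidelines for selectivity, linearity, LLOQ, accuracy, precision, recovery, matrix effect and stability.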

`NS(=O)(=O)c1cccc2c1C(=O)C=C(Nc1ccccc1N1CCNCC1)C2=O`: the mean residence time MRT inf stood at 2.25 h in data set [1] and 0.71 h in data set [4]. Besides, the result in data set [2] was inactive. Also, the Activity is given as 72.74% in [3]; “Non-Toxic” in data set [5]; “Non-Toxic” in [6]; “Non-Toxic” in [8]; “Non-Toxic” in data set [10]. For the same compound, in data set [7], the result was Active. The concentration in data set [9] peaked (Cmax) at 359 ng/mL. Besides, the clearance in data set [11] was 87.7 mL/min/kg.

Usually MRT inf stands for a mean duration of stay, worked out from the concentration-time curve. Broadly, the Cmax is the highest concentration seen after dosing. The clearance is the rate of elimination divided by the concentration.
